Source: ChEMBL document CHEMBL1157573, “BRAF inhibitors based on an imidazo[4,5]pyridin-2-one scaffold and a meta substituted middle ring” (J Med Chem, 2010)
pIC50: −log10 of the molar value.

Key:
[1] = biological target: T1, Serine/threonine-protein kinase B-raf (Homo sapiens, UniProt P15056, V600E); experiment: Inhibition of human BRAF V600E mutant expressed in Sf9 cells
[2] = biological target: T1, Serine/threonine-protein kinase B-raf; experiment: Inhibition of BRAF V600E mutant-mediated ERK phosphorylation in human WM266.4 cells; assay type: cell-based
[3] = Antiproliferative activity against human WM266.4 cells after 6 days by SRB assay; assay type: functional; settings: WM 266-4, 144 h
Outline: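 SRB cell proliferation assay on WM266.4 melanoma cells, which carry mutant BRAF. Growth inhibition is reported as GI50.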

T1 sequence (P15056 2-766 V600E limits assumed): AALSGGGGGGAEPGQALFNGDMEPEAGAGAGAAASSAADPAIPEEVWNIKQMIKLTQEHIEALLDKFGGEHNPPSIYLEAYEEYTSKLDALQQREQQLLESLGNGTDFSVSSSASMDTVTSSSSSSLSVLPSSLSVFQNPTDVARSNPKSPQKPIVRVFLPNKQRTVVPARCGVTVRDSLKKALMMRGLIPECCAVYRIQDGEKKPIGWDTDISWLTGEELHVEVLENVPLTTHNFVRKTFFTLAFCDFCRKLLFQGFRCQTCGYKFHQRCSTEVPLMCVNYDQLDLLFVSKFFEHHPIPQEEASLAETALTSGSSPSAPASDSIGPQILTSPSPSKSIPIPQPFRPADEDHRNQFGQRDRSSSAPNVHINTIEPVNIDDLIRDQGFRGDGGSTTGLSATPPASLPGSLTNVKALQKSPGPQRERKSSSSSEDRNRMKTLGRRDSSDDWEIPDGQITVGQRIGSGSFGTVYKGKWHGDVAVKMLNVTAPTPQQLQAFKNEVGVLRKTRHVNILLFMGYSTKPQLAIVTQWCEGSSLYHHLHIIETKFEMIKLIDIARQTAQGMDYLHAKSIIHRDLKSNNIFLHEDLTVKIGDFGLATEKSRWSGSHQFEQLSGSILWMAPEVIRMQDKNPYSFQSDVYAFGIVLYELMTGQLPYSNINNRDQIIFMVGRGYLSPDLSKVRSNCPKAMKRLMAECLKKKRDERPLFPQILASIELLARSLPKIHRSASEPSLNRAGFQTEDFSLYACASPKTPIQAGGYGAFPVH

SMILES	pIC50 [1]	pIC50 [2]	GI50 [3] [µM]
O=C(Nc1cccc(Oc2ccnc3[nH]c(=O)[nH]c23)c1)c1ccccc1	4.60	< 4.00	1.54
O=C(Nc1ccc(Oc2ccnc3[nH]c(=O)[nH]c23)cc1)c1cc(F)cc(N2CCOCC2)c1	< 4.00	–	–
O=C(Nc1cccc(F)c1)Nc1cccc(Oc2ccnc3[nH]c(=O)[nH]c23)c1	5.56	4.30	3.3
O=C(Nc1ccc(Oc2ccnc3[nH]c(=O)[nH]c23)cc1)c1ccc(Br)cc1	4.85	–	–
O=C(Nc1cccc(Oc2ccnc3[nH]c(=O)[nH]c23)c1)c1ccc(Cl)cc1	4.17	< 4.00	9.1
Cc1ccc(NC(=O)c2cccc(OC(F)(F)F)c2)cc1Oc1ccnc2[nH]c(=O)[nH]c12	< 5.00	< 4.00	38
O=c1[nH]c2nccc(Oc3cccc(NS(=O)(=O)c4ccc(Cl)c(C(F)(F)F)c4)c3)c2[nH]1	5.17	4.18	40
O=C(Nc1cccc(Oc2ccnc3[nH]c(=O)[nH]c23)c1)c1cnn(-c2ccccc2)c1C(F)(F)F	< 4.00	4.42	3.3
O=C(Nc1cccc(Oc2ccnc3[nH]c(=O)[nH]c23)c1)c1cccc2c1OCCCO2	< 4.00	< 4.00	48
O=C(Nc1cccc(Oc2ccnc3[nH]c(=O)[nH]c23)c1)c1ccc2sccc2c1	4.66	4.18	1.5
O=C(Nc1cccc(Oc2ccnc3[nH]c(=O)[nH]c23)c1)c1ccnc(Cl)c1	4.03	< 4.00	25
O=C(Nc1cccc(Oc2ccnc3[nH]c(=O)[nH]c23)c1)c1cccc2c1OCCO2	< 4.00	< 4.00	40
O=C(Nc1cccc(Oc2ccnc3[nH]c(=O)[nH]c23)c1)c1ccccc1OC(F)(F)F	4.10	4.45	1.3
O=c1[nH]c2nccc(Oc3cccc(NS(=O)(=O)c4cccc(C(F)(F)F)c4)c3)c2[nH]1	4.81	4.24	0.83
O=c1[nH]c2nccc(Oc3ccc(NS(=O)(=O)c4cccc(C(F)(F)F)c4)cc3)c2[nH]1	< 4.00	–	–
Cc1cc(C(=O)Nc2cccc(Oc3ccnc4[nH]c(=O)[nH]c34)c2)n(C)n1	< 4.00	4.10	–
O=C(Cc1ccccc1)Nc1cccc(Oc2ccnc3[nH]c(=O)[nH]c23)c1	4.06	< 4.00	–

SMILES	pIC50 [1]	pIC50 [2]	GI50 [3] [µM]
O=C(CCc1ccccc1)Nc1cccc(Oc2ccnc3[nH]c(=O)[nH]c23)c1	4.03	< 4.00	30.9
CN(C)c1cccc(C(=O)Nc2cccc(Oc3ccnc4[nH]c(=O)[nH]c34)c2)c1	< 4.00	4.38	–
O=C(Nc1cccc(Oc2ccnc3[nH]c(=O)[nH]c23)c1)c1ccnn1-c1ccccc1	< 4.00	4.04	15.6
Cc1c(NC(=O)c2cccc(OC(F)(F)F)c2)cccc1Oc1ccnc2[nH]c(=O)[nH]c12	< 5.00	< 4.00	–
O=C(Nc1cc(C(F)(F)F)ccc1F)c1cccc(Oc2ccnc3[nH]c(=O)[nH]c23)c1	5.33	4.46	31
O=c1[nH]c2nccc(Oc3ccc(NS(=O)(=O)c4ccc(Cl)c(C(F)(F)F)c4)cc3)c2[nH]1	< 4.00	–	–
O=C(Nc1cccc(Oc2ccnc3[nH]c(=O)[nH]c23)c1)c1cccc(-n2ccnc2)c1	< 5.00	< 4.00	6.2
O=c1[nH]c2nccc(Oc3cccc(NS(=O)(=O)c4cccc5ccccc45)c3)c2[nH]1	4.60	4.67	0.85
Cc1ccc(Oc2ccnc3[nH]c(=O)[nH]c23)cc1NC(=O)c1cccc(OC(F)(F)F)c1	< 5.00	< 4.00	–
O=C(Nc1ccc(Oc2ccnc3[nH]c(=O)[nH]c23)cc1)c1ccc(Cl)c(C(F)(F)F)c1	4.80	–	–
O=c1[nH]c2nccc(Oc3cccc(NS(=O)(=O)c4ccccc4)c3)c2[nH]1	5.78	4.53	0.175
O=c1[nH]c2nccc(Oc3cccc(NS(=O)(=O)c4cccc(OC(F)(F)F)c4)c3)c2[nH]1	4.95	4.03	0.83
CC(C)(C)c1cc(C(=O)Nc2cccc(Oc3ccnc4[nH]c(=O)[nH]c34)c2)n(Cc2ccccc2)n1	< 4.00	< 4.00	–
O=c1[nH]c2nccc(Oc3cccc(NCc4cccc(OC(F)(F)F)c4)c3)c2[nH]1	< 5.00	< 4.00	0.74
O=C(Cc1cccc(OC(F)(F)F)c1)Nc1cccc(Oc2ccnc3[nH]c(=O)[nH]c23)c1	< 5.00	4.89	29.4
O=C(Cc1cccc(C(F)(F)F)c1)Nc1cccc(Oc2ccnc3[nH]c(=O)[nH]c23)c1	< 5.00	4.75	25.7
O=C(Nc1cccc(Oc2ccnc3[nH]c(=O)[nH]c23)c1)c1ccc2nsnc2c1	< 4.00	< 4.00	8.3

These reach a higher pIC50 [1]. Values come first.

pIC50 [1]	pIC50 [2]	SMILES	GI50 [3] [µM]
5.81	4.00	O=C(Nc1cccc(Oc2ccnc3[nH]c(=O)[nH]c23)c1)c1cccc(Br)c1	0.907
5.95	4.41	O=C(Nc1cccc(Oc2ccnc3[nH]c(=O)[nH]c23)c1)Nc1ccc(F)c(F)c1	3.7
6.04	4.54	O=C(Nc1cccc(Oc2ccnc3[nH]c(=O)[nH]c23)c1)c1cccc2ccccc12	23
6.07	–	O=c1[nH]c2nccc(Oc3ccc(NS(=O)(=O)c4ccccc4)cc3)c2[nH]1	–
6.11	< 4.00	O=C(Nc1cc(Oc2ccnc3[nH]c(=O)[nH]c23)c(Cl)cc1Cl)c1cccc(OC(F)(F)F)c1	1.2
6.13	4.38	O=C(Nc1cccc(Oc2ccnc3[nH]c(=O)[nH]c23)c1)Nc1cc(C(F)(F)F)ccc1N1CCOCC1	16.7
6.14	< 4.00	O=C(Nc1cccc(Oc2ccnc3[nH]c(=O)[nH]c23)c1)c1ccc(C(F)(F)F)cc1	–
6.16	4.62	O=C(Nc1cccc(Oc2ccnc3[nH]c(=O)[nH]c23)c1)c1cc(Cl)cc(C(F)(F)F)c1	3.3
6.23	5.69	Cc1ccc(-n2nc(C(C)(C)C)cc2NC(=O)c2cccc(Oc3ccnc4[nH]c(=O)[nH]c34)c2)cc1	–
6.30	4.83	Cc1ccc(-n2nc(C(F)(F)F)cc2NC(=O)c2cccc(Oc3ccnc4[nH]c(=O)[nH]c34)c2)cc1	32
6.47	< 4.00	COc1ccc(NC(=O)c2cccc(OC(F)(F)F)c2)cc1Oc1ccnc2[nH]c(=O)[nH]c12	–
6.91	5.71	CC(C)(C)c1cc(NC(=O)Nc2cccc(Oc3ccnc4[nH]c(=O)[nH]c34)c2)n(-c2ccc(F)cc2)n1	–
7.19	4.78	COc1cc(NC(=O)c2cccc(OC(F)(F)F)c2)cc(Oc2ccnc3[nH]c(=O)[nH]c23)c1	–
7.40	5.51	CCC(C)(C)c1cccc(C(=O)Nc2cccc(Oc3ccnc4[nH]c(=O)[nH]c34)c2)c1	–
7.64	–	O=C(Nc1ccc(Oc2ccnc3[nH]c(=O)[nH]c23)cc1)Nc1ccc(Cl)c(C(F)(F)F)c1	–
